High-throughput results (PubChem)
Sampled rows, rich in hits. Any-hit rate of the full collection: about 2.5%.
Rev-erbA mod: modulators of human Rev-erb alpha DNA binding | P20393 | Rev-erbα–FITC-DNA binding, fluorescence polarization, 90 min | activity, % at 10 µM | 0.79% of 370,000 active | AID 1259318;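 active means activity above about 14%, limit read from the data; passing the limit was not always enough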;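 further: 0% = DMSO wells with 35 nM protein and 100% = DMSO wells with 750 nM protein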
NTR1 ag: agonists of human neurotensin receptor NTR1; P30989; NTR1-U2OS beta-arrestin-GFP spot imaging, agonist mode; activation, % at 20 µM; 0.17% of 330,000 active; AID 493036;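 active means activation at or above 40% of the spot to cytoplasm intensity ratio, with at least 20 cells analyzed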;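 further: 0% = DMSO without peptide and 100% = 100 nM NTR1 peptide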
MC4R antag cAMP: antagonists of human melanocortin 4 receptor (MC4R). MC4R-expressing cells, MTII-stimulated cAMP, LANCE TR-FRET. P32245. inhibition, % at 6.5 µM. 0.48% of 360,000 active;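 active means inhibition above its plate's cutoff, the mean of tested wells on that plate plus 3 SD, cut at about 29% in these data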;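 further: 0% = Melanotan II alone and 100% = Melanotan II plus saturating MCL0020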
Target sequence (P32245 whole entry, looked up): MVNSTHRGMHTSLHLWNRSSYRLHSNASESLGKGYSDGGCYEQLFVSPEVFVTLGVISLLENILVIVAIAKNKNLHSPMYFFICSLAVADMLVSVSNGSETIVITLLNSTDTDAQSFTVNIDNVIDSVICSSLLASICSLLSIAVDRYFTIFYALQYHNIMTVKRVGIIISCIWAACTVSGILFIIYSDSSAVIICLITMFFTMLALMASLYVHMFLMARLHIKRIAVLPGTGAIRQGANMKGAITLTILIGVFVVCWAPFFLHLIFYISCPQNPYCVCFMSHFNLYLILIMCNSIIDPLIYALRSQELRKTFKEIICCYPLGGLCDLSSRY
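Assay system: human MC4R-expressing U2OS cells; reagent: Melanotan II stimulation of cells; dosing: 6.5 µM single dose; timing: compound 30 min, challenge 1 h, detection 1 h; signal: TR-FRET cAMP assay; replicates: one well per compound, no replicates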
PG9 Ab binder: small molecules binding HIV-1 gp120 antibody PG9. TR-FRET gp120-PG9 antibody binding. 0.43% of 360,000 active. inhibition, % at 6.7 µM; in the data active means inhibition above about 8.5%
MC4R barr agon: human MC4R agonism via beta-arrestin | P32245 | U2OS MC4R beta-arrestin complementation, luminescence; percent of melanotan II response, DMSO zero | activation, % at 8.9 µM | 0.98% of 360,000 active | AID 540308;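 active means activation above a per-plate cutoff, the mean activation of sample wells on that plate plus 3 SD, cut at about 8% in these data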
NR1D1 mod conf: Rev-erb alpha (human) modulation, hit confirmation; shares compounds with Rev-erbA mod; Rev-erb alpha FITC-DNA binding, fluorescence polarization, 90 min; activation, % at 25 µM; 61% of 3,000 active;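 active means activation at or above a set limit, or at least 3 SD above the negative control mean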;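 further: 0% = 35 nM protein with DMSO and 100% = 750 nM protein high control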
RORg DNA counter: RORgamma DNA-binding activity, dose-response counter-screen; shares compounds with Rev-erbA mod; purified RORgamma protein-FITC-DNA binding, fluorescence polarization; IC50, µM; 8% of 910 active;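 active means Compounds whose fitted half-maximal concentration for disrupting protein-DNA binding is below 10 micromolar; the record names Rev-erb in its text, so the target is in doubt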
* hit, by the source's call; . = not tested or not shown.

SMILES | Rev-erbA mod | NTR1 ag | MC4R antag cAMP | PG9 Ab binder | MC4R barr agon | NR1D1 mod conf | others
Nc1[nH]c(C(=O)c2ccccc2)c(-c2ccc3ccccc3c2)c1C(=O)NCCc1ccc(Cl)cc1 | 0 | . | . | . | . | .
Cc1ccccc1NC(=O)N(C)[C@H]1C[C@H]2c3[nH]c4c(-c5ccccc5)cccc4c3CCN2C[C@H]1[C@H](C)O | 6 | . | . | . | . | .
CC1C(=O)OC2C1CCC1(C)C3(C)C(=O)C=CC213 (stereo unspecified) | -2 | . | 10 | 0 | 0 | .
COc1ccc(NC(=O)CSc2nnc(-c3cccs3)n2N)c(OC)c1 | 13* | 0 | 7 | -1 | 0 | 1
COc1ccc(CN(C(=O)/C=C/C(=O)c2ccc(OC)cc2O)C(C(=O)NC2CCCCC2)c2ccncc2)cc1 (stereo unspecified) | -1 | 3 | 10 | 0 | 0 | .
O=C(OCC(=O)N1CCCc2ccccc21)c1cc(Br)ccc1O | 36* | 3 | 8 | -1 | 0 | 26*
COC(=O)[C@]12C[C@H](CC(=O)N3CCN(C(=O)c4ccco4)CC3)C(=O)N(Cc3ccc(Cl)cc3Cl)C1=C[C@H](C1CCCC1)O[C@@H]2C | -7 | . | . | . | . | .
O=C(CSc1nnc2ccc(-c3ccccn3)nn12)Nc1cccc(F)c1 | 22* | . | 8 | 1 | -1 | 16*
CC(=O)OCC1OC(n2c(-c3ccc(Cl)cc3)ccc(C#N)c2=S)C(OC(C)=O)C(OC(C)=O)C1OC(C)=O (stereo unspecified) | 55* | . | 0 | 2 | -1 | 41* | RORg DNA counter=>40
Cc1ccc(Nc2nnc(SCn3nnc4ccccc4c3=O)s2)cc1 | . | 4 | -3 | 0 | -1 | .
COc1cccc(-c2nc(CS(=O)(=O)CC(=O)NCCc3ccc(C)cc3)c(C)o2)c1 | 6 | 0 | 28 | 0 | 5 | .
CCOC(=O)c1sc2nc(N3CCCC3)c3c(c2c1N)CC(C)(C)OC3 | -2 | 15 | 0 | 3 | 1 | .
CCCCOC(=O)C[N+](C)(C)CCOC1CC2CCC1(C)C2(C)C (stereo unspecified) | -2 | 1 | 8 | 0 | 2 | .
O=C(OCc1cn(Cc2ccc(F)cc2F)nn1)N1CCOCC1 | 4 | . | . | . | . | .
N#Cc1cnn2c1nc(N1CCCCC1)c1ccccc12 | 32* | 17 | 3 | -2 | 5 | 3
Cc1ccccc1C(=O)N(C)[C@H]1C[C@H]2c3[nH]c4c(-c5ccccc5)cccc4c3CCN2C(=O)[C@H]1[C@H](C)O | 13* | . | . | 1 | . | 2
COc1ccc(OC)c(-c2cc(C(=O)Nc3cc(C)n(Cc4ccc(Cl)cc4)n3)no2)c1 | 16* | 12 | -1 | -2 | 1 | 5
Cn1c(SCC(=O)N2CCc3ccccc3C2)nnc1-c1ccncc1 | -1 | -1 | 6 | 1 | 0 | .
CC12CCC(=O)C=C1CCC1C2C(=O)CC2(C)C1CCC2(O)C(=O)CO (stereo unspecified) | 4 | 4 | 7 | 0 | 2 | .
COC(=O)C1CN(Cc2cn(CCC3OCCO3)nn2)CCS(=O)(=O)N1Cc1ccc(F)cc1 (stereo unspecified) | 0 | . | . | . | . | .
CCOC(=O)c1nn(-c2ccccc2)c(=O)cc1OCC(=O)Nc1cc(C)ccc1OC | 48* | -1 | 2 | 1 | 0 | 13
CN(C)/C=C1\C=C2C(=O)c3ccccc3N2C1=O | 340* | -2 | -45 | -18 | -2 | 229* | RORg DNA counter=1.1*
Cc1ccc(NC(=S)NNC(=S)Nc2ccc(C)cc2)cc1 | 3 | . | 1 | 1 | 3 | .
CCCC(=O)N=c1sc2c(OC)ccc(OC)c2n1C | 40* | 1 | 1 | -3 | 1 | 17
COc1ccc(C(=O)COC(=O)c2cc(S(=O)(=O)N3CCCCC3)ccc2N2CCOCC2)c(OC)c1 | 18* | 1 | 5 | -3 | 1 | 12
O=C(NCCOc1ccccc1)c1ccc2c(c1)S(=O)(=O)c1cc(Cl)ccc1C2=O | 23* | 20 | -12 | 0 | -3 | 15
Cc1ccc(CNC(=O)c2oc3ccc(S(=O)(=O)N4CCOCC4)cc3c2C)cc1 | 2 | 4 | 10 | -3 | 0 | .
Cc1c(/C(O)=C2\C(=O)C(=O)N(CCN(C)C)C2c2cccs2)cnn1-c1ccccc1 (stereo unspecified) | 19* | -1 | -2 | 7 | -2 | 27*
CCCc1nn(C)c(C(=O)Nc2ccc(C)c(C)c2)c1Cl | -3 | 3 | 7 | -2 | 4 | .
COc1ccc(-c2cc(C3CC3)nc(SCC(=O)c3cccs3)c2C#N)cc1 | 88* | 2 | 10 | 0 | 0 | 110* | RORg DNA counter=>40
